Screening data as filed in PubChem.
An excerpt weighted towards active compounds, which were near 3.1% of everything screened.
HKDC1 inhibitor = HKDC1 hexokinase inhibitors, primary screen, biochemical, fluorescence, uHTS; Q2TB90; recombinant HKDC1, G6PDH/diaphorase resazurin coupled fluorescence; actives 0.16% (n = 340,000); AID 493160, 2011; inhibition, % at 20 µM;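 active means inhibition above about 35% when tested at 20 µM, limit read from the data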;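 further: plate controls were DMSO wells with enzyme for no effect and DMSO wells lacking enzyme for full effect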
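Assay system: in-house recombinant HK5 (HKDC1) enzyme. Input: HKDC1 at 5 µg/mL. Medium: Tris pH 8.0 buffer with MgCl2, Tween-20, BSA, BME. Dosing: single 20 µM dose. Schedule: 90 min reaction incubation at room temperature, dark. Signal: resazurin-to-resorufin fluorescence via G6PDH and diaphorase coupling, 525/613 nm. Controls: DMSO-enzyme wells negative, buffer-substituted wells positive.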
Hsp70 act = Hsp70 transcriptional activators, primary screen, cell-based, HeLa, Hsp70 promoter luciferase, luminescence, 10 µM; HeLa Hsp70 promoter luciferase reporter; scaled: vehicle 0, proteasome-inhibitor control 100%; activation, % at 10 µM; actives 0.04% (n = 200,000);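 active means activation above the mean across all tested compounds plus 3 SD, cutoff set per campaign, cut at about 5.5% in these data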;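 further: 100% = MG132 at 30 µM as the positive control and 0% = DMSO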
HSF1 activator = HSF-1 activators, primary screen, NIH3T3-HGL cells, MG132 stress, luminescence, single point; NIH3T3-HGL HSF-1 luciferase reporter, 8 h; 100% = twice DMSO control signal; activation, % at 9 µM; actives 1.7% (n = 300,000); AID 504408, 2011;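 active means mean replicate activation of at least 50% with a set share of replicates each reaching 50%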;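 further: 0% = median of the neutral control wells and 100% = twice that signal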
Tb hexokinase = Trypanosoma brucei hexokinase 1 inhibitors, primary screen, biochemical, G6PDH-coupled NADH absorbance, MLSCN library | inhibition, % at 10 µM | hexokinase 1 [Trypanosoma brucei] | actives 0.11% (n = 220,000) | AID 1430, 2008 | recombinant TbHK1, G6PDH-coupled NADH A340;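 active means inhibition of 50% or more in the single-dose primary screen; inactive means inhibition below 50%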
HSF1 inh = HSF1 inhibitors in luciferase reporter cells, primary screen, cell-based, NIH3T3, luminescence; NIH3T3-HGL HSE-luciferase, MG132-induced, luminescence 8 h; hits give low values; actives 0.77% (n = 300,000); activity change, negative = inhibition, % at 7.5 µM (by protocol);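 active means more than half of replicate wells show activity change below -50%, luminescence cut by over half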;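 further: luciferase reports HSF-1 transcriptional activity via heat shock element; 0% = median of DMSO wells and -100% = zero luminescence signal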
HSP90 inh = HSP90 inhibitors, primary screen, cell lysate, luminescence | Heat shock protein HSP 90 (rabbit reticulocyte lysate; luciferase refolding) | Rabbit reticulocyte lysate, luciferase refolding luminescence, 3 h | inhibition, % at 5.6 µM | actives 0.91% (n = 290,000) | AID 1789, 2009;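 active means inhibition above the screen-wide mean plus 3 SD, computed separately per campaign, cut at about 16% in these data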;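 further: 0% = DMSO wells and 100% = 60 µM geldanamycin wells; inhibitors lower the luminescence because luciferase stays unfolded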
The depositor's hits bear a star; . = not tested or not shown; ! = not active in a repeat.

SMILES	HKDC1 inhibitor	Hsp70 act	HSF1 activator	Tb hexokinase	HSF1 inh	HSP90 inh
COc1cc(OC)c(OC)cc1CN(C)CCc1ccccn1	3	0	74*	6	30	3
CC=Cc1cc(OC)c2c(c1)C(C)C(c1ccc(O)c(OC)c1)O2 (configuration not stated)	1	.	.	.	.	.
CCCCCCCCCC(=O)N[C@@H]1c2cc(OC)c(OC)cc2C[C@H]1OCc1ccccc1	-4	.	.	.	.	.
O=C(NCCc1ccccc1)c1coc(=O)c(Br)c1	10	.	35	.	24	-2
Cc1ccc(NC(=O)CN(C)C(=O)CSc2nnc(N)s2)cc1	-3	.	.	.	.	.
COc1ccc2cc3cc(C(=O)NCCN4CCc5ccccc5C4)sc3nc2c1	0	0	74*	-10	48	-6
Cn1c(NC(=S)Nc2ccccc2)nc2ccccc21	-36	0	77*	0	40	1
O=C(O)c1ccc(-n2c(=O)c3ccccc3c3ccccc3c2=O)cc1	-3	0	13	1	4	4
Cc1ccc(-c2nn[nH]n2)o1	-11	0	-70	-3	-58*	1
COc1ccc(Cn2c(SC)nc3ccccc32)cc1[N+](=O)[O-]	-5	0	-70	4	-61*	0
O=C(O)c1cc(N/N=C/c2ccc(-c3ccccc3)cc2)ccc1Cl	9	.	-4	.	-12	29*
Cc1cc(O)c(Sc2ncn[nH]2)cc1NS(=O)(=O)c1ccc(Cl)cc1	2	.	.	.	.	.
COc1ccccc1CN1CCC(n2nccc2NC(=O)CCc2ccccc2)CC1	-4	.	-4	.	-4	-6
OC12CCCCC1C(c1ccc3c(c1)OCO3)N(Cc1cccc(F)c1)CC2 (configuration not stated)	7	0	30	-1	2	-1
CC(=O)N(Cc1ccccc1)C(CC(=O)NCc1ccccc1)C(=O)O (configuration not stated)	-4	.	.	.	.	.
COc1cccc(NC(=O)C2CC2)c1	-10	.	-8	.	-4	.
COc1ccc(CCNC(=O)C2CCCN(Cc3nc(-c4ccccc4C)oc3C)C2)cc1OC (configuration not stated)	-9	0	72*	9	29	6
CC(C)(C)OC(=O)N1CCC(C(=O)Nc2cccc(C(=O)NCc3ccccc3)c2)CC1	-4	.	.	.	.	.
Cc1ccc(OCc2ccc(C#N)cc2)c(C(=O)c2cc(C#N)c(=O)n(C3CC3)c2)c1	-8	0	53*	-4	6	-2
Cc1ccc(C(=O)/C=C/c2ccc3c(c2)OCO3)o1	-8	0	60*	-29	41	-1
COc1cccc(C(=O)Nc2ccc(C)cc2)c1	0	0	32	-1	21	9
O=C(Nc1ccc2c(c1)CCC2)c1cnccn1	-9	0	32	-4	16	-6
c1cncc(-c2nc3ccccc3[nH]2)c1	-3	0	-3	6	5	1
COc1cccc(N(CC(=O)N2CCCCCC2)S(C)(=O)=O)c1	0	.	2	.	1	-2
O=C(c1ccco1)N1CCN(S(=O)(=O)/C=C/c2ccccc2)CC1	-4	0	-69	-2	-59*	5
SMILES	HKDC1 inhibitor	Hsp70 act	HSF1 activator	Tb hexokinase	HSF1 inh	HSP90 inh
CCC(=O)N1CCN(c2ccc(NC(=O)c3ccc4ccccc4c3)cc2)CC1	6	.	66*	.	28	-3
CCOC(=O)c1c(C)[nH]c(C(=O)COC(=O)CCSc2ccccc2)c1C	10	0	16	-2	1	0
O=C(O)CCN1C(=O)/C(=C/c2ccc(-c3nc4ccccc4s3)o2)SC1=S	-3	0	0	10	-5	1
Cc1cc(NC(=O)C2C3C(=O)N(Cc4ccc(Cl)cc4)C(C(=O)NC(C)(C)C)C34C=CC2(C)O4)no1 (configuration not stated)	1	0	-64	3	-55*	-2
O=C(N/N=C/c1ccc(-c2ccccc2Cl)o1)c1ccccc1	-5	0	37	-1	6	4
CC(=O)/C=C1/C(=O)Nc2ccccc21	-5	1	187*	-5	165	4
CCOC(=O)c1sc(Nc2ccccc2Cl)nc1C	27	.	46	-21	26	-1
O=C(N=Nc1c(O)n(Cc2ccccc2)c2ccccc12)c1ccc(O)cc1	-8	0	62*	35	51	3
N/C(=N\N=C\c1ccc(O)cc1)c1nonc1N	-8	0	16	-30	12	0
Cn1cc([N+](=O)[O-])c(C(=O)Nc2nc(-c3ccc(Cl)cc3)cs2)n1	4	1	140*	-2	102	8
COc1ccc(C(=O)NC(=S)NCCO)cc1Br	-10	0	-74	2	-68*	-3
COc1ccccc1N(C)S(=O)(=O)c1ccc(C(=O)NC(C)c2ccccc2)cc1 (configuration not stated)	4	.	-74	10	-67*	4
CCOCCCNC(=S)N(CCO)Cc1cc2cc3c(cc2[nH]c1=O)OCCO3	0	.	-51	.	-35	2
CCOc1ccccc1N(CC(=O)NC(C)(C)C)C(=O)CCC(=O)Nc1nccs1	4	.	-4	.	0	-1
Cc1ccc(N(CC2=NCCN2)c2cccc(O)c2)cc1	2	0	-75	4	-72*!	-1
COc1ccc(C)cc1NC(=O)CSc1nnc(-c2cc(C)[nH]n2)n1N	-3	.	8	.	11	-6
CCOc1cccc(N)c1	7	.	.	.	.	.
Cc1ccc(O)c(C(=O)/C=C/c2ccc3c(c2)OCCCO3)c1	16	0	448*	-8	278	-1
COc1cccc(N/C(SCc2ccccc2F)=C(/C#N)C(=O)NCc2cccs2)c1	3	0	63*	-11	28	6
COc1ccc2oc(C(=O)NC3CCCCC3)c(C)c2c1	8	.	61*	.	37	-1
CCOC(=O)C1=C(COC(=O)c2ccc(Cl)cc2[N+](=O)[O-])NC(=O)NC1C (configuration not stated)	1	.	6	.	-3	.
CCc1nn(C(C)C(=O)NC(C)CCc2ccco2)c(=O)c2cc3occc3n12 (configuration not stated)	2	0	129*	6	66	10
